The record followed here is ChEMBL document CHEMBL1151705, “Novel azalides derived from 16-membered macrolides. Part II: Isolation of the linear 9-formylcarboxylic acid and its sequential macrocyclization with an amino alcohol or an azidoamine” (2008).

SMILES strings stand for the structures. Converted amounts (≈) assume the structure as drawn.

Common to all, as to assay type: functional
Test [1] concerns Haemophilus influenzae. The experiment in a line: Antimicrobial activity against drug-susceptible Haemophilus influenzae 4 after 20 hrs by agar dilution method. Conditions: Haemophilus influenzae, 20 h; read-out: MIC. The essentials: (§1)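 Streptococci, H. influenzae and M. catarrhalis were precultured on blood agar plates. Suspensions of about 10⁶ CFU/ml were inoculated onto sensitivity disk agar supplemented with 5% horse blood and incubated at 37 °C for 20 h. MIC was read as the lowest drug concentration with no visible growth.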
In general terms: Agar dilution tests growth on a series of plates holding different concentrations.

The subject of test [2] is Staphylococcus aureus. The test is described as follows: Antimicrobial activity against Staphylococcus aureus 5 expressing inducible ermB after 20 hrs by agar dilution method. To be noted: Staphylococcus aureus, 20 h; read-out: MIC. An outline of the steps: (§2)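 Agar dilution MIC. S. aureus seed culture was grown in sensitivity test broth. Cell suspension (about 10⁶ CFU/ml) was inoculated onto sensitivity disk agar with 5% horse blood and incubated at 37 °C for 20 h. MIC was the lowest drug concentration that prevented visible growth.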

Test [3] concerns Streptococcus pneumoniae. The experiment in a line: Antimicrobial activity against Streptococcus pneumoniae 7 expressing inducible ermB after 20 hrs by agar dilution method. Conditions: Streptococcus pneumoniae, 20 h; read-out: MIC. The essentials: as §1
The subject of test [4] is Streptococcus pneumoniae. The experiment in a line: Antimicrobial activity against drug-susceptible Streptococcus pneumoniae DP1 Type1 after 20 hrs by agar dilution method. To be noted: Streptococcus pneumoniae, 20 h; read-out: MIC. The essentials:
as §1

For test [5], the system named is Staphylococcus aureus. The test is described as follows: Antimicrobial activity against drug-susceptible Staphylococcus aureus 209P JC-1 after 20 hrs by agar dilution method. Conditions: Staphylococcus aureus, 209P, 20 h; read-out: MIC. The essentials: as §2
The test system of test [6] is Streptococcus pneumoniae. The test is described as follows: Antimicrobial activity against Streptococcus pneumoniae 9 expressing mefA after 20 hrs by agar dilution method. Conditions: Streptococcus pneumoniae, 20 h; read-out: MIC. The essentials:
as §1

Test [7] deals with Streptococcus pneumoniae. The test is described as follows: Antimicrobial activity against drug-susceptible Streptococcus pneumoniae 2 after 20 hrs by agar dilution method. To be noted: Streptococcus pneumoniae, 20 h; read-out: MIC. An outline of the steps:
as §1

Test [8] deals with Haemophilus influenzae. The test is described as follows: Antimicrobial activity against drug-susceptible Haemophilus influenzae 1 after 20 hrs by agar dilution method. Conditions: Haemophilus influenzae, 20 h; read-out: MIC. The essentials:
as §1

Test [9] deals with Haemophilus influenzae. The test is described as follows: Antimicrobial activity against drug-susceptible Haemophilus influenzae 2 after 20 hrs by agar dilution method. To be noted: Haemophilus influenzae, 20 h; read-out: MIC. An outline of the steps: as §1
Test [10] relates to Moraxella catarrhalis. The test is described as follows: Antimicrobial activity against drug-susceptible Moraxella catarrhalis 1 after 20 hrs by agar dilution method. To be noted: Moraxella catarrhalis, 20 h; read-out: MIC. An outline of the steps:
as §1

The subject of test [11] is Staphylococcus aureus. The test is described as follows: Antimicrobial activity against Staphylococcus aureus 4 constitutively expressing ermA after 20 hrs by agar dilution method. An outline of the steps: as §2
The test system of test [12] is Haemophilus influenzae. The test is described as follows: Antimicrobial activity against drug-susceptible Haemophilus influenzae 3 after 20 hrs by agar dilution method. Conditions: Haemophilus influenzae, 20 h; read-out: MIC. An outline of the steps: as §1
Test [13] deals with Streptococcus pneumoniae. The experiment in a line: Antimicrobial activity against Streptococcus pneumoniae 5 constitutively expressing ermB/mefA after 20 hrs by agar dilution method. Conditions: Streptococcus pneumoniae, 20 h; read-out: MIC. An outline of the steps:
as §1

Test [14] deals with Staphylococcus aureus. The experiment in a line: Antimicrobial activity against Staphylococcus aureus 6 expressing inducible ermB after 20 hrs by agar dilution method. The essentials: as §2
Test [15] concerns Staphylococcus aureus. The experiment in a line: Antimicrobial activity against drug-susceptible Staphylococcus aureus 3 after 20 hrs by agar dilution method. To be noted: Staphylococcus aureus, 20 h; read-out: MIC. An outline of the steps:
as §2

Test [16] has as its system Streptococcus pyogenes. The experiment in a line: Antimicrobial activity against Streptococcus pyogenes 3 expressing mefA after 20 hrs by agar dilution method. Conditions: Streptococcus pyogenes, 20 h; read-out: MIC. An outline of the steps:
as §1

Test [17] relates to Moraxella catarrhalis. The test is described as follows: Antimicrobial activity against drug-susceptible Moraxella catarrhalis 2 after 20 hrs by agar dilution method. To be noted: Moraxella catarrhalis, 20 h; read-out: MIC. An outline of the steps:
as §1

Test [18] relates to Streptococcus pneumoniae. The experiment in a line: Antimicrobial activity against Streptococcus pneumoniae 8 expressing inducible ermB after 20 hrs by agar dilution method. Conditions: Streptococcus pneumoniae, 20 h; read-out: MIC. The essentials:
as §1

Test [19] has as its system Streptococcus pyogenes. The experiment in a line: Antimicrobial activity against Streptococcus pyogenes 2 constitutively expressing ermB after 20 hrs by agar dilution method. The essentials: as §1
Test [20] concerns Staphylococcus aureus. The test is described as follows: Antimicrobial activity against drug-susceptible Staphylococcus aureus 2 after 20 hrs by agar dilution method. To be noted: Staphylococcus aureus, 20 h; read-out: MIC. The essentials: as §2
Test [21] deals with Streptococcus pneumoniae. The experiment in a line: Antimicrobial activity against Streptococcus pneumoniae 6 constitutively expressing ermB after 20 hrs by agar dilution method. To be noted: Streptococcus pneumoniae, 20 h; read-out: MIC. The essentials: as §1
For test [22], the system named is Streptococcus pyogenes. The test is described as follows: Antimicrobial activity against drug-susceptible Streptococcus pyogenes 1 after 20 hrs by agar dilution method. To be noted: Streptococcus pyogenes, 20 h; read-out: MIC. The essentials: as §1
For test [23], the system named is Streptococcus pneumoniae. The experiment in a line: Antimicrobial activity against Streptococcus pneumoniae 10 expressing mefA after 20 hrs by agar dilution method. Conditions: Streptococcus pneumoniae, 20 h; read-out: MIC. An outline of the steps: as §1

In the case of `CCC(=O)O[C@@H]1CC(=O)NCCCN(CCCc2ccnc3ccccc23)C[C@H](O)[C@H](C)C[C@H](CC=O)[C@H](O[C@@H]2O[C@H](C)[C@@H](O)[C@H](N(C)C)[C@H]2O)[C@H]1OC`, the MIC is 128 µg/mL (≈ 169 µM) with Haemophilus influenzae [1]; 64 µg/mL (≈ 84.3 µM) in the test with Staphylococcus aureus [2]; more than 128 µg/mL in the test on Streptococcus pneumoniae [3]; 16 µg/mL (≈ 21.1 µM) in the test with Streptococcus pneumoniae [4]; 64 µg/mL (≈ 84.3 µM) in the test on Staphylococcus aureus [5]; 32 µg/mL (≈ 42.2 µM) with Streptococcus pneumoniae [6]. In addition, the MIC in the test with Streptococcus pneumoniae [7] is 16 µg/mL (≈ 21.1 µM); in the test on Haemophilus influenzae [8], 64 µg/mL (≈ 84.3 µM); with Haemophilus influenzae [9] it was 8 µg/mL (≈ 10.5 µM); with Moraxella catarrhalis [10], 8 µg/mL (≈ 10.5 µM); against Staphylococcus aureus [11], more than 128 µg/mL; with Haemophilus influenzae [12] it was 64 µg/mL (≈ 84.3 µM). Also, the MIC in the test on Streptococcus pneumoniae [13] was more than 128 µg/mL; with Staphylococcus aureus [14], 64 µg/mL (≈ 84.3 µM); in the test on Staphylococcus aureus [15], 64 µg/mL (≈ 84.3 µM); in the test with Streptococcus pyogenes [16], 128 µg/mL (≈ 169 µM); in the test on Moraxella catarrhalis [17], 8 µg/mL (≈ 10.5 µM); in the test with Streptococcus pneumoniae [18], more than 128 µg/mL. Also, the MIC was more than 128 µg/mL against Streptococcus pyogenes [19]; 32 µg/mL (≈ 42.2 µM) in the test with Staphylococcus aureus [20]; more than 128 µg/mL in the test on Streptococcus pneumoniae [21]; 16 µg/mL (≈ 21.1 µM) with Streptococcus pyogenes [22]; 32 µg/mL (≈ 42.2 µM) in the test with Streptococcus pneumoniae [23].
On to `CCOC(=O)[C@H]1[C@H](C)O[C@@H](O[C@H]2[C@H](N(C)C)[C@@H](O)[C@H](O[C@H]3[C@@H](CC=O)C[C@@H](C)[C@@H](O)CN(CCCc4ccnc5ccccc45)CCCNC(=O)C[C@@H](OC(=O)CC)[C@@H]3OC)O[C@@H]2C)C[C@@]1(C)O`, for which the MIC with Haemophilus influenzae [1] was found to be 8 µg/mL (≈ 8.34 µM); in the test on Staphylococcus aureus [2] it was 0.5 µg/mL (≈ 0.521 µM); in the test with Streptococcus pneumoniae [3], 16 µg/mL (≈ 16.7 µM); in the test with Streptococcus pneumoniae [4] it was 0.06 µg/mL (≈ 0.0626 µM); with Staphylococcus aureus [5] it was 0.5 µg/mL (≈ 0.521 µM); in the test on Streptococcus pneumoniae [6] it was 0.13 µg/mL (≈ 0.136 µM). Moreover, the MIC in the test with Streptococcus pneumoniae [7] is 0.13 µg/mL (≈ 0.136 µM); in the test on Haemophilus influenzae [8], 16 µg/mL (≈ 16.7 µM); with Haemophilus influenzae [9], 1 µg/mL (≈ 1.04 µM); with Moraxella catarrhalis [10], 2 µg/mL (≈ 2.09 µM); in the test on Staphylococcus aureus [11], more than 128 µg/mL; in the test on Haemophilus influenzae [12], 4 µg/mL (≈ 4.17 µM). In addition, the MIC was more than 128 µg/mL in the test on Streptococcus pneumoniae [13]; 0.5 µg/mL (≈ 0.521 µM) against Staphylococcus aureus [14]; 0.5 µg/mL (≈ 0.521 µM) in the test on Staphylococcus aureus [15]; 1 µg/mL (≈ 1.04 µM) with Streptococcus pyogenes [16]; 1 µg/mL (≈ 1.04 µM) in the test with Moraxella catarrhalis [17]; 16 µg/mL (≈ 16.7 µM) in the test with Streptococcus pneumoniae [18]. Also, the MIC against Streptococcus pyogenes [19] is more than 128 µg/mL; in the test with Staphylococcus aureus [20] it was 1 µg/mL (≈ 1.04 µM); in the test with Streptococcus pneumoniae [21], more than 128 µg/mL; in the test with Streptococcus pyogenes [22], 0.25 µg/mL (≈ 0.261 µM); in the test on Streptococcus pneumoniae [23], 0.13 µg/mL (≈ 0.136 µM).
Consider `CCOC(=O)[C@H]1[C@H](C)O[C@@H](O[C@H]2[C@H](N(C)C)[C@@H](O)[C@H](O[C@H]3[C@@H](CC=O)C[C@@H](C)[C@@H](O)CN(CCCc4ccnc5ccccc45)CC[C@@H](C)OC(=O)C[C@@H](OC(=O)CC)[C@@H]3OC)O[C@@H]2C)C[C@@]1(C)OC(C)=O`, for which the MIC in the test on Haemophilus influenzae [1] was determined as 8 µg/mL (≈ 7.87 µM); in the test with Staphylococcus aureus [2], 0.13 µg/mL (≈ 0.128 µM); in the test with Streptococcus pneumoniae [3], 4 µg/mL (≈ 3.94 µM); in the test with Streptococcus pneumoniae [4], 0.06 µg/mL (≈ 0.059 µM); in the test with Staphylococcus aureus [5], 0.13 µg/mL (≈ 0.128 µM); in the test with Streptococcus pneumoniae [6] it was 0.13 µg/mL (≈ 0.128 µM). In addition, the MIC was 0.06 µg/mL (≈ 0.059 µM) with Streptococcus pneumoniae [7]; 16 µg/mL (≈ 15.7 µM) in the test with Haemophilus influenzae [8]; 1 µg/mL (≈ 0.984 µM) with Haemophilus influenzae [9]; 0.25 µg/mL (≈ 0.246 µM) in the test with Moraxella catarrhalis [10]; more than 128 µg/mL in the test on Staphylococcus aureus [11]; 8 µg/mL (≈ 7.87 µM) in the test with Haemophilus influenzae [12]. In addition, the MIC is more than 128 µg/mL in the test with Streptococcus pneumoniae [13]; 0.25 µg/mL (≈ 0.246 µM) against Staphylococcus aureus [14]; 0.25 µg/mL (≈ 0.246 µM) in the test with Staphylococcus aureus [15]; 0.13 µg/mL (≈ 0.128 µM) with Streptococcus pyogenes [16]; 0.25 µg/mL (≈ 0.246 µM) with Moraxella catarrhalis [17]; 8 µg/mL (≈ 7.87 µM) in the test on Streptococcus pneumoniae [18]. In addition, the MIC against Streptococcus pyogenes [19] is more than 128 µg/mL; with Staphylococcus aureus [20] it was 0.5 µg/mL (≈ 0.492 µM); with Streptococcus pneumoniae [21], more than 128 µg/mL; in the test with Streptococcus pyogenes [22], 0.06 µg/mL (≈ 0.059 µM); in the test with Streptococcus pneumoniae [23] it was 0.13 µg/mL (≈ 0.128 µM).
